Source: PubChem
KCC2 mod = KCC2 (human) Cl- transport modulation; 190,000 tested, 2.2% active; KCC2 cells, thallium flux FluoZin-2 fluorescence; B-score of Tl+ flux slope (higher = more flux/activation; lower = inhibition) at 10 µM; Q9H2X9;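 active = thallium flux slope and its plate-corrected score both differing from the plate sample mean at a set confidence after two filtering rounds, in either direction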;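 also: slope of fluorescence scaled to starting intensity during 10 to 20 s after thallium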
p97 inhibitor = inhibitors of human p97 ATPase. recombinant p97 ATPase, Kinase-Glo ATP luminescence, 3 h. inhibition, % at 8 µM. 220,000 tested, 0.42% active; in the data active = inhibition above about 15%;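 also: 0% = DMSO vehicle and 100% = wells lacking enzyme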
Target sequence (P55072 whole entry, looked up): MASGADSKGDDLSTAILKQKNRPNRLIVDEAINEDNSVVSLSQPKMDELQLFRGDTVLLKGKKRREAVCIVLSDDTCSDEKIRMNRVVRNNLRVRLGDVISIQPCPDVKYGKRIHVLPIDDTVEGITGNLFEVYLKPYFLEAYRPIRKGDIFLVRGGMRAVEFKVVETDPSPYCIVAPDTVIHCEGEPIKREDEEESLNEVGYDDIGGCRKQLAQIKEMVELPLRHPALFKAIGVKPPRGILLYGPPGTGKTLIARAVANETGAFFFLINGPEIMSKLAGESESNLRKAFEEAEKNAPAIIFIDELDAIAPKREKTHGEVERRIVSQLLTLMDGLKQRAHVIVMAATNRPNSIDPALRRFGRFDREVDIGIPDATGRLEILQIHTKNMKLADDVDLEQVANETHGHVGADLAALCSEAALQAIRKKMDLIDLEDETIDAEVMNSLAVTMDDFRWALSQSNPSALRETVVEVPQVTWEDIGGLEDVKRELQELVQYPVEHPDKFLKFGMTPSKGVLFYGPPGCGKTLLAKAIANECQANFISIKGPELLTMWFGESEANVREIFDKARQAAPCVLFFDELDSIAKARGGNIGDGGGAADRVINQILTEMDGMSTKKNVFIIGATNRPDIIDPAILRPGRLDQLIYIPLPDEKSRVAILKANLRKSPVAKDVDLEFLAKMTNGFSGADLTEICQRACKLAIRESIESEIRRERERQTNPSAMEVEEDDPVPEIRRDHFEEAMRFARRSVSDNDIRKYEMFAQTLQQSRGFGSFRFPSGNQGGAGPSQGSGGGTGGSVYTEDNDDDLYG
Redox H2O2 prof = compounds producing H2O2 with reducing agent – biochemical, NIH compound library profiling, artefact control for MLSCN library redox annotation, primary screen | 200,000 tested, 0.03% active | DTT-dependent redox cycling H2O2, phenol red/HRP absorbance; 100% = 100 µM peroxide control, 0% = buffer | activation, % at 10 µM | AID 878;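 active = activation of at least 50% relative to the plate's high and low controls in the primary single-dose screen; inactive = activation below 50%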;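 also: compound incubated with DTT at 0.8 mM final as the reducing agent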
Mdm2 ligase inh = Mdm2 E3 ligase (human) inhibition; Q00987; cell-based MDM2 ubiquitination luciferase reporter, 2 h; 0 = plate control, 100 = twice control, blank-subtracted; signal enhancement, % at 5 µM; 210,000 tested, 0.11% active;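 active = signal enhancement of 30% or more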;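 also: luminescence tracks abundance of the self-degrading MDM2-luciferase fusion protein; higher signal means inhibition of MDM2 E3 ligase activity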
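Timing – 2 h compound exposure at 37 °C · Assay system – mammalian cells stably expressing self-ubiquitinating, self-degrading MDM2 E3–luciferase fusion · Amount – 2000 cells seeded into each well · Measure – % luminescence enhancement versus blank-corrected plate control mean · Measured by – SteadyLite luminescence, 15 min reagent step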
ROMK mod = human ROMK K+ channel modulation, primary screen; 130,000 tested, 2% active; B-score at 10 µM; Tet-inducible ROMK, thallium flux fluorescence; actives lie on both sides; P48048;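 active = signal ratio slope over the read window, or its plate-corrected B-score, at least 3 SD from the plate mean, either direction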;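 also: B-score of the F/F0 ratio slope over 7 to 12 s after thallium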
PKD1 inh = inhibitors of human PKD1 kinase | Q15139 | 200,000 tested, 0.056% active | AID 797 | inhibition, % (no concentration beside the values) | PKD1 kinase fluorescence polarization assay; in the data active = inhibition above about 50%
ROMK retest = confirmation of human ROMK potassium channel modulators. shares compounds with ROMK mod. ROMK thallium flux, fluorescence ratio; active compounds read low. normalized thallium flux (F/F0 slope) at 10 µM. 3,000 tested, 54% active. AID 1917;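 active = Flux at 10 µM at least 3 SD below or above vehicle control mean in one or both replicates; inconclusive = no clear call, values can overlap the other calls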
* marks the source's active call; other numbers are inactive results; i = inactive; ? = inconclusive; . = no result shown. In the library only some 3.4% were active in any assay of this set; here they are far more common.

SMILES	KCC2 mod	p97 inhibitor	Redox H2O2 prof	Mdm2 ligase inh	ROMK mod	PKD1 inh	ROMK retest
C=CCn1c(SCC(=O)Nc2ccc3c(c2)OCO3)nc2ccccc2c1=O	0.536	0.1	-3.6	-9.7	0.128	-14.3	.
CCn1cc(CNC(=S)Nc2cccc3ccccc23)cn1	1.04	8.4	1.4	-95.8	0.584	-12.7	.
CC1C/C(=C/c2ccncc2)C(=O)/C(=C/c2ccncc2)C1 (stereo not given)	-1.21	1.2	-0.6	-5.0	-1.8*	6.5	0.0501*
O=C(NNC1CC(=O)N(c2ccccc2)C1=O)c1cccnc1 (stereo not given)	1.19	-2.2	.	-7.8	.	.	0.0736
O=C(O)CCCN1C(=O)/C(=C/c2cn(-c3ccccc3)nc2-c2cccs2)SC1=S	i	-3.7	0.1	-18.7	-3.45*	7.0	?
Cc1cc(/C=N/NC(=O)c2cccs2)c(C)n1-c1ccccc1	0.037	4.5	0.7	-35.0	3.82*	-9.8	0.0814
Cc1ccc(C2CC(=O)NC(SCc3ccccc3)=C2C#N)cc1 (stereo not given)	-0.00979	-0.7	0.1	3.0	.	-11.2	0.0659*
CCCC(=O)N1CCN(c2ccc(NC(=O)c3cc4ccccc4o3)cc2)CC1	-0.092	1.6	2.4	-12.4	0.398	-9.2	.
Cc1cccc(OCC(O)Cn2c(=N)n(Cc3ccccc3)c3ccccc32)c1 (stereo not given)	-0.357	5.9	.	-12.4	.	.	.
O=C(Nc1sc2c(c1C(=O)c1ccc(Cl)cc1)CCCC2)c1cccnc1	.	-9.9	0.5	-23.6	.	5.1	.
CCCCOc1ccc(C)cc1CN(CCO)CCO	-0.368	-2.8	1.2	-3.7	1.15	-9.5	.
CC1CCCCN1CCNc1nc(=S)[nH]c2ccccc12 (stereo not given)	.	-1.6	0.7	-17.9	-0.293	-3.3	.
CCCCN(CCCNC(=O)C1CCCN(S(=O)(=O)CC)C1)Cc1ccccc1 (stereo not given)	-0.744	2.6	3.0	-12.0	.	18.0	.
N=c1n(Cc2ccccc2)c2ccccc2n1CC(O)COc1ccc(Cl)cc1Cl (stereo not given)	1.12	5.7	-0.8	-4.3	-1.65	3.8	.
COC(=O)c1cc(-c2c[nH]c3ccccc23)n[nH]1	-0.249	5.7	2.3	-12.6	.	0.1	.
Cc1cccc(-n2c3nc(=O)[nH]c(=O)c-3cc3c(C)nn(-c4ccccc4)c32)c1C	-0.0716	4.0	0.6	7.7	.	-5.9	.
COc1ccccc1CNC(=O)C/C(C)=N/NC(=O)COc1ccc(C)cc1Br	-2.61	0.7	-0.2	1.0	2.84*	-6.2	0.0784
Cc1cccc(C)c1NC(=O)COC(=O)c1ccccc1Nc1ccccc1	0.536	1.1	-0.2	0.6	2.54	6.5	.
CCCCCc1ccc(OCCCC[n+]2ccc(C)cc2)c(CCCCC)c1	1.24	1.6	0.4	-7.8	-5.65*	10.5	0.0474*
CCOC(=O)N1CCN(C(=O)CCCn2c(=S)[nH]c3ccccc3c2=O)CC1	-0.738	3.0	-0.6	-3.4	-0.0239	-3.4	.
CCN1CCN(C(=O)c2ccc3c(c2)S(=O)(=O)c2ccccc2C3=O)CC1	0.141	6.4	-2.2	-6.7	1.5*	0.9	0.0795
O=C(C[n+]1cccc(CNC(=O)c2ccc(OC(F)F)cc2)c1)Nc1cccc(C(F)(F)F)c1	-0.279	-0.6	-0.1	2.0	-3.06*	-7.8	0.0529*
Cc1cccc(-n2c3nc(=O)[nH]c(=O)c-3cc3cc([N+](=O)[O-])ccc32)c1	-0.0373	8.8	-0.2	-7.8	-2.78*	12.1	0.0476*
COC(=O)c1ccc(NC(=S)NN2CCCCC2c2cccnc2)cc1 (stereo not given)	-0.896	7.1	.	-30.2	.	.	.
Nc1ccccc1C(=O)NNc1c2ccccc2nc2ccccc12	0.893	8.9	.	3.8	0.209	.	.
CCN(CC)c1ccc(N=Cc2cc(Br)ccc2O)cc1	-1.84	2.1	-0.1	-3.3	-5.58*	-2.4	0.0639*
CCN(CC)S(=O)(=O)c1ccccc1/C=N\O	-1.9	3.0	-0.8	-9.7	.	-4.4	.
CC(C)CCSc1nc2c(c(=O)[nH]c(=O)n2C)n1CCCc1ccccc1	0.157	-3.0	-0.2	-6.0	.	-3.4	0.0723
CCC(C)[C@H]1CNC(=S)N1CCc1cccc2ccccc12 (stereo not given in full)	-0.168	.	.	-1.9	.	.	.
